Experimental data published in ChEMBL document CHEMBL1131432, “Side chain methyl substitution in the delta-opioid receptor antagonist TIPP has an important effect on the activity profile” (J Med Chem, 1998).
pIC50, pKi: −log10 of the molar value.

How the values were obtained:
Cavia porcellus [1] = species on record: Cavia porcellus; test: In vitro agonist activity in electrically stimulated guinea pig ileum.; type: functional
Method in brief: (§1)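 Isolated guinea pig ileum or mouse vas deferens, electrically stimulated; the read-out is inhibition of contractions. A [Leu5]enkephalin log dose–response curve was run on each preparation and test IC50 values were normalised to it. Antagonist Ke was taken from the IC50 ratio with and without a fixed antagonist concentration; in MVD the δ-antagonism was measured against DPDPE.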

Mus musculus [2] = species on record: Mus musculus; test: Inhibition of electrically evoked contractions of MVD. In MVD assay, the opioid effect was primarily mediated by delta-receptor; type: functional; method in brief: as §1
Mu-type opioid receptor = Mu-type opioid receptor (Rattus norvegicus, UniProt P33535); test: Binding affinity towards Opioid receptor mu 1 on rat forebrain membranes by [3H]sufentanil displacement.; parameters: species or system Membrane
[3] = molecular target: Kappa-type opioid receptor (Cavia porcellus, UniProt P41144); test: Binding affinity towards Opioid receptor kappa 1 on guinea pig cerebellum membranes by [3H]U-69593 displacement.; type: tissue-based, Membrane
Mus musculus [4] = species on record: Mus musculus; test: Inhibition of electrically evoked contractions of MVD. In MVD assay, the opioid effect are primarily mediated by delta-receptors.; type: functional
Method in brief: (§2)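 Mouse vas deferens preparations, electrically stimulated, with inhibition of evoked contractions as the read-out. Each preparation got a [Leu5]enkephalin log dose-response curve as standard, and test IC50 values were normalized against it. Antagonism was tested against the agonist DPDPE. Ke came from the ratio of agonist IC50 with and without a fixed antagonist concentration.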

Mus musculus [5] = species on record: Mus musculus; test: (§3) Inhibition of electrically evoked contractions of MVD in MVD assay, the opioid effect was primarily mediated by delta-receptor; type: functional; method in brief: as §1
Mus musculus [6] = species on record: Mus musculus; test: as §3; type: functional; remark: listed apart in the source
Cavia porcellus [7] = species on record: Cavia porcellus; test: In vitro opioid activity tested in bioassay based on inhibition of electrically evoked contractions of the GPI.; type: functional; method in brief: as §1
Mus musculus [8] = species on record: Mus musculus; test: Inhibition of electrically evoked contractions of MVD. In MVD assay, the opioid effect is primarily mediated by delta-receptor; type: functional; method in brief: as §2
Mus musculus [9] = species on record: Mus musculus; test: as §3; type: functional, organism-based; method in brief: as §1

Mu-type opioid receptor, sequence (P33535 whole entry): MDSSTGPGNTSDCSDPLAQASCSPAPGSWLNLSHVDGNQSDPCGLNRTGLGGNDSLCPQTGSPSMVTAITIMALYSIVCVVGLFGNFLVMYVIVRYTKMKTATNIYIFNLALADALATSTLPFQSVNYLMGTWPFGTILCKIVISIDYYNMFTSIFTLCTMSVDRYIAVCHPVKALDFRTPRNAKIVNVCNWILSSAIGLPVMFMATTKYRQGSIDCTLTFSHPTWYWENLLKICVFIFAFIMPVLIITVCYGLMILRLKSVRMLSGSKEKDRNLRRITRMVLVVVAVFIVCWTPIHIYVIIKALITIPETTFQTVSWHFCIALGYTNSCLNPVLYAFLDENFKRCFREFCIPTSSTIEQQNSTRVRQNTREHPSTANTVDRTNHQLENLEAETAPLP
Kappa-type opioid receptor, sequence (P41144 whole entry): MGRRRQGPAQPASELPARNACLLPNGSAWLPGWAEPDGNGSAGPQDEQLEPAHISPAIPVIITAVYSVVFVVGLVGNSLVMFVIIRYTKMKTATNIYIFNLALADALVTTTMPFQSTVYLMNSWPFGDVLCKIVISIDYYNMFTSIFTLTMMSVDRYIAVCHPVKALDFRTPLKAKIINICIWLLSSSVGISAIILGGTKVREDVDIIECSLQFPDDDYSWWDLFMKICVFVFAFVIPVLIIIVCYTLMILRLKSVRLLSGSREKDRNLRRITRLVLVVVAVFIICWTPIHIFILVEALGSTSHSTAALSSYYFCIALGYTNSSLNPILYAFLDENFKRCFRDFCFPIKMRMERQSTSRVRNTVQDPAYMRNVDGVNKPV

Row | Compound | pIC50 (Cavia porcellus [1]) | Ke (Mus musculus [2]) [nM] | pKi (Mu-type opioid receptor) | pKi [3] | Ke (Mus musculus [4]) [nM] | Ke (Mus musculus [5]) [nM] | IC25 (Mus musculus [6]) [nM] | IC35 (Cavia porcellus [7]) [nM] | Ke (Mus musculus [8]) [nM] | pIC50 (Mus musculus [9])
1 | N[C@@H](Cc1ccc(O)cc1)C(=O)N1Cc2ccccc2C[C@H]1C(=O)N[C@@H](Cc1ccccc1)C(=O)N[C@@H](Cc1ccccc1)C(=O)O | < 5.00 | 4.8 | < 5.00 | < 5.00 | – | – | – | – | – | –
2 | NC(=O)[C@H](Cc1ccccc1)NC(=O)[C@@H](Cc1ccccc1)NC(=O)[C@@H]1Cc2ccccc2CN1C(=O)[C@@H](N)Cc1ccc(O)cc1 | < 5.00 | 125 | 6.18 | – | – | – | – | – | – | –
3 | C[C@@H](c1ccc(O)cc1)[C@H](N)C(=O)N1Cc2ccccc2C[C@H]1C(=O)N[C@@H](Cc1ccccc1)C(=O)N[C@@H](Cc1ccccc1)C(N)=O | < 5.00 | – | 6.45 | < 5.00 | 102 | – | – | – | – | –
4 | C[C@H](c1ccc(O)cc1)[C@@H](N)C(=O)N1Cc2ccccc2C[C@H]1C(=O)N[C@@H](Cc1ccccc1)C(=O)N[C@@H](Cc1ccccc1)C(N)=O | < 5.00 | – | 5.80 | 5.93 | – | 1020 | – | – | – | –
5 | C[C@@H](c1ccccc1)[C@H](NC(=O)[C@H](Cc1ccccc1)NC(=O)[C@@H]1Cc2ccccc2CN1C(=O)[C@@H](N)Cc1ccc(O)cc1)C(N)=O | 6.20 | 5.36 | 7.33 | 5.89 | – | – | – | – | – | –
6 | C[C@@H](c1ccccc1)[C@H](NC(=O)[C@@H]1Cc2ccccc2CN1C(=O)[C@@H](N)Cc1ccc(O)cc1)C(=O)N[C@@H](Cc1ccccc1)C(N)=O | 5.26 | 18.2 | 6.01 | 5.47 | – | – | – | – | – | –
7 | C[C@H](c1ccccc1)[C@@H](NC(=O)[C@@H]1Cc2ccccc2CN1C(=O)[C@@H](N)Cc1ccc(O)cc1)C(=O)N[C@@H](Cc1ccccc1)C(=O)O | < 5.00 | 0.192 | < 5.00 | < 5.00 | – | – | – | – | – | –
8 | C[C@H](c1ccccc1)[C@H](NC(=O)[C@@H]1Cc2ccccc2CN1C(=O)[C@@H](N)Cc1ccc(O)cc1)C(=O)N[C@@H](Cc1ccccc1)C(N)=O | 5.29 | – | 6.83 | 5.36 | – | 7.24 | – | – | – | –
9 | C[C@H](c1ccc(O)cc1)[C@H](N)C(=O)N1Cc2ccccc2C[C@H]1C(=O)N[C@@H](Cc1ccccc1)C(=O)N[C@@H](Cc1ccccc1)C(N)=O | 5.92 | – | 6.55 | < 5.00 | – | – | 1030 | – | – | –
10 | C[C@@H](c1ccccc1)[C@@H](NC(=O)[C@H](Cc1ccccc1)NC(=O)[C@@H]1Cc2ccccc2CN1C(=O)[C@@H](N)Cc1ccc(O)cc1)C(N)=O | 5.35 | – | < 5.00 | 5.55 | – | 27.7 | – | – | – | –
11 | C[C@H](c1ccccc1)[C@@H](NC(=O)[C@H](Cc1ccccc1)NC(=O)[C@@H]1Cc2ccccc2CN1C(=O)[C@@H](N)Cc1ccc(O)cc1)C(N)=O | – | – | 6.30 | 6.12 | – | 20.5 | – | 1710 | – | –
12 | NC(=O)[C@H](Cc1ccccc1)NC(=O)[C@H](Cc1ccccc1)NC(=O)[C@@H]1Cc2ccccc2CN1C(=O)[C@@H](N)Cc1ccc(O)cc1 | – | – | 6.75 | 6.08 | – | – | – | – | 18 | –
13 | N[C@@H](Cc1ccc(O)cc1)C(=O)N1Cc2ccccc2C[C@H]1C(=O)NC(Cc1ccccc1)C(=O)N[C@@H](Cc1ccccc1)C(=O)O (single isomer, unassigned) | – | – | 5.40 | – | – | – | – | – | – | –
14 | C[C@@H](c1ccccc1)C(NC(=O)[C@@H]1Cc2ccccc2CN1C(=O)[C@@H](N)Cc1ccc(O)cc1)C(=O)N[C@@H](Cc1ccccc1)C(N)=O (single isomer, unassigned) | 6.90 | – | 7.08 | 5.92 | – | – | – | – | – | –
15 | C[C@H](c1ccccc1)C(NC(=O)[C@@H]1Cc2ccccc2CN1C(=O)[C@@H](N)Cc1ccc(O)cc1)C(=O)N[C@@H](Cc1ccccc1)C(N)=O (single isomer, unassigned) | < 5.00 | – | < 5.00 | 6.35 | – | 54.4 | – | – | – | –
16 | C[C@@H](c1ccc(O)cc1)C(N)C(=O)N1Cc2ccccc2C[C@H]1C(=O)N[C@@H](Cc1ccccc1)C(=O)N[C@@H](Cc1ccccc1)C(N)=O (single isomer, unassigned) | < 5.00 | – | < 5.00 | 5.60 | – | 317 | – | – | – | –
17 | C[C@H](c1ccccc1)C(NC(=O)[C@H](Cc1ccccc1)NC(=O)[C@@H]1Cc2ccccc2CN1C(=O)[C@@H](N)Cc1ccc(O)cc1)C(N)=O (single isomer, unassigned) | 5.56 | – | 5.69 | 6.60 | – | 5.37 | – | – | – | –
18 | C[C@H]1c2ccccc2CN(C(=O)C(N)Cc2ccc(O)cc2)[C@H]1C(=O)N[C@@H](Cc1ccccc1)C(=O)N[C@@H](Cc1ccccc1)C(=O)O (single isomer, unassigned) | < 5.00 | 1.61 | < 5.00 | < 5.00 | – | – | – | – | – | –
19 | CC1c2ccccc2CN(C(=O)C(N)Cc2ccc(O)cc2)[C@@H]1C(=O)N[C@@H](Cc1ccccc1)C(=O)N[C@@H](Cc1ccccc1)C(=O)O (single isomer, unassigned) | < 5.00 | 2.09 | < 5.00 | < 5.00 | – | – | – | – | – | –
20 | NC(=O)[C@H](Cc1ccccc1)NC(=O)[C@H](Cc1ccccc1)NC(=O)C1Cc2ccccc2CN1C(=O)[C@@H](N)Cc1ccc(O)cc1 (single isomer, unassigned) | 7.43 | – | 8.14 | – | – | – | – | – | – | 6.34
21 | C[C@@H]1c2ccccc2CN(C(=O)[C@@H](N)Cc2ccc(O)cc2)C1C(=O)N[C@@H](Cc1ccccc1)C(=O)N[C@@H](Cc1ccccc1)C(=O)O (single isomer, unassigned; 15) | < 5.00 | – | < 5.00 | < 5.00 | – | 1560 | – | – | – | –
22 | C[C@@H]1c2ccccc2CN(C(=O)[C@@H](N)Cc2ccc(O)cc2)C1C(=O)N[C@@H](Cc1ccccc1)C(=O)N[C@@H](Cc1ccccc1)C(=O)O (single isomer, unassigned; 16) | < 5.00 | – | < 5.00 | < 5.00 | – | 401 | – | – | – | –
